Results on five compounds are retold here after ChEMBL document CHEMBL3232838, “Synthesis, crystal structure and biological evaluation of some novel 1,2,4-triazolo[3,4-b]-1,3,4-thiadiazoles and 1,2,4-triazolo[3,4-b]-1,3,4-thiadiazines” (Eur J Med Chem, 2014).

The structures appear in SMILES notation.

The target of one test is Acetylcholinesterase (Electrophorus electricus, UniProt O42275). Description: Inhibition of electric eel acetylcholinesterase using acetylthiocholine iodide as substrate preincubated for 10 mins before substrate addition after 15 mins by Ellman's method. A general note: Ellman's reagent forms a yellow product with free thiols.
Acetylcholinesterase, sequence (O42275 whole entry): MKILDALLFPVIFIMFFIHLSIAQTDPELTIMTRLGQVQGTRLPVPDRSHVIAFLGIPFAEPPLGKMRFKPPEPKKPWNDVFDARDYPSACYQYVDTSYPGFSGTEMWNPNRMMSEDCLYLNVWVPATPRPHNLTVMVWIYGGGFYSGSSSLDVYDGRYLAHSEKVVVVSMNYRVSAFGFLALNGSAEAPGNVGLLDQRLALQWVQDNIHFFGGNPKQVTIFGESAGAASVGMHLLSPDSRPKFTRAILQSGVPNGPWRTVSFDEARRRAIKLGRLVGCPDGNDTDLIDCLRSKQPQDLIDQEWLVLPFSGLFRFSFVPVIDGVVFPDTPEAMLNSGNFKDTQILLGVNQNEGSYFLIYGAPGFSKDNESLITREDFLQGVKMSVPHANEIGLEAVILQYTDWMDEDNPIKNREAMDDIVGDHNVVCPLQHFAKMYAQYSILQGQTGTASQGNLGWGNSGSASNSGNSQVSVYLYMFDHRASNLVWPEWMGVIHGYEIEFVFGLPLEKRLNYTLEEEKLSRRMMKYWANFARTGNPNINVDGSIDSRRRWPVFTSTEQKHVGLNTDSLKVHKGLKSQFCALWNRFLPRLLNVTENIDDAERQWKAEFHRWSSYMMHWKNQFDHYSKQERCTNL
The target of the next test is Cholinesterase (Homo sapiens, UniProt P06276). Description: Inhibition of human BChE using butyrylthiocholine iodide as substrate preincubated for 10 mins before substrate addition after 15 mins by Ellman's method. In a few lines: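 Ellman assay in 50 mM Tris-HCl, 0.1 M NaCl, 0.02 M MgCl2, pH 8.0, with DMSO at 1% final. hBChE (3.4 U/mg) is preincubated with compound for 10 min at 25 °C. Blanks lack enzyme or substrate. IC50 from linear regression.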
Cholinesterase, sequence (P06276 whole entry): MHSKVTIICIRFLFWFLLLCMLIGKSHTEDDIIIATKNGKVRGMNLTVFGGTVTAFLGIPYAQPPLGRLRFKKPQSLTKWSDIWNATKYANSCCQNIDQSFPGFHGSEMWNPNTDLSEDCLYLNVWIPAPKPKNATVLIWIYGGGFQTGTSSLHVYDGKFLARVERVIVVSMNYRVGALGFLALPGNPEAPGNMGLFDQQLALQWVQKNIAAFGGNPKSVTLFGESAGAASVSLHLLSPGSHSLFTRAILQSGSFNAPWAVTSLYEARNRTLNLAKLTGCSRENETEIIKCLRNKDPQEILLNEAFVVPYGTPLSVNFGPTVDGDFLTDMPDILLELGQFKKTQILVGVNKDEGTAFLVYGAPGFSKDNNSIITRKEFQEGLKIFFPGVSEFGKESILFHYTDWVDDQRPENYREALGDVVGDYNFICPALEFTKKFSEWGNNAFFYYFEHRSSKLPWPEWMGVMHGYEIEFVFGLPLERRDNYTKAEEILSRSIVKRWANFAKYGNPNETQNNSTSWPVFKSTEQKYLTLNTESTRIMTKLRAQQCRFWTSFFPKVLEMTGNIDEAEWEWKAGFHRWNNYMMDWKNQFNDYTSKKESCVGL

The target in test [1] is Intestinal-type alkaline phosphatase (Bos taurus) (UniProt P19111). Put plainly: (§1) Inhibition of calf intestinal alkaline phosphatase using p-nitrophenyl phosphate as substrate preincubated for 10 mins before substrate addition after 30 mins. Also on record: concentration or dose not given beside the values.
Intestinal-type alkaline phosphatase (Bos taurus), sequence (P19111 20-506 limits assumed): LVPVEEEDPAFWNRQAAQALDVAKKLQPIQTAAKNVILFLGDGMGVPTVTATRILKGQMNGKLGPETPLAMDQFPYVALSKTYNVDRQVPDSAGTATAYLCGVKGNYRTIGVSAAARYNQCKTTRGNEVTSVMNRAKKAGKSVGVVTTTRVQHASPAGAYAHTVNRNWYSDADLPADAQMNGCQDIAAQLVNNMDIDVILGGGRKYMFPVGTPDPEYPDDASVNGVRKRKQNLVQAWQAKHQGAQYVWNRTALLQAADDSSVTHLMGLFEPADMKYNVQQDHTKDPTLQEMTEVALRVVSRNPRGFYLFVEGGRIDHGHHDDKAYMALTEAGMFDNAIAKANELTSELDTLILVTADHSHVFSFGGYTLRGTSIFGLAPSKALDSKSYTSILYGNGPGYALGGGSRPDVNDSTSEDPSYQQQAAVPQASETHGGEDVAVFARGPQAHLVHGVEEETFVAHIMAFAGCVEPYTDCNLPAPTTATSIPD
Test [2] can be described thus: Anticancer activity against Syrian golden hamster BHK21 cells at 100 uM after 48 hrs by SRB assay. It is filed as functional. To be noted: Mesocricetus auratus, BHK-21, 48 h; read-out: GI. In outline:
(§2)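 RPMI-1640 culture with 10% heat-inactivated FBS, 2 mM glutamine, 1 mM pyruvate and penicillin/streptomycin at 37 °C, 5% CO2. Cells per 96-well well: H157 10⁴, BHK-21 5×10⁴. After 24 h, monolayers were exposed to 100, 10, 1 or 0.1 µM compound for 48 h, with vincristine as standard. Cells were fixed in cold 50% TCA (4 °C, 1 h) and stained with 0.4% SRB in 1% acetic acid (30 min). Dye was dissolved in 10 mM Tris and read at A490 minus A630. Read-out was percent inhibition.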
(In general: Sulforhodamine B stains cellular protein and so reports cell mass.)

Test [3] in a line: Anticancer activity against Syrian golden hamster BHK21 cells at 10 uM after 48 hrs by SRB assay. It is filed as functional. To be noted: Mesocricetus auratus, BHK-21, 48 h; read-out: GI. In outline: as §2
Test [4] in a line: Anticancer activity against Syrian golden hamster BHK21 cells at 1 uM after 48 hrs by SRB assay. It is filed as functional. To be noted: Mesocricetus auratus, BHK-21, 48 h; read-out: GI. In outline: as §2
Test [5] is described as follows: Anticancer activity against Syrian golden hamster BHK21 cells at 0.1 uM after 48 hrs by SRB assay. It is filed as functional. To be noted: Mesocricetus auratus, BHK-21, 48 h; read-out: GI. In a few lines: as §2
For test [6], the system named is NCI-H157. Put plainly: Anticancer activity against human NCI-H157 cells at 100 uM after 48 hrs by SRB assay. It is filed as functional. Conditions: NCI-H157, 48 h, read-out: GI. In outline: as §2
Test [7] has as its system NCI-H157. Put plainly: Anticancer activity against human NCI-H157 cells at 10 uM after 48 hrs by SRB assay. It is filed as functional. To be noted: NCI-H157, 48 h, read-out: GI. In a few lines:
as §2

Test [8] deals with NCI-H157. Description: Anticancer activity against human NCI-H157 cells at 1 uM after 48 hrs by SRB assay. Conditions: NCI-H157, 48 h, read-out: GI. It is filed as functional. In a few lines: as §2
The test system of test [9] is NCI-H157. Description: Anticancer activity against human NCI-H157 cells at 0.1 uM after 48 hrs by SRB assay. To be noted: NCI-H157, 48 h, read-out: GI. It is filed as functional. In outline:
as §2

The test system of test [10] is Leishmania major. Description: Antileishmanial activity against promastigote form of Leishmania major at 100 uM after 72 hrs by MTT assay. It is filed as functional. In outline:
(§3)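 Log-phase promastigotes grown at 25 °C in phenol-red-free D-MEM/F-12 with 10% heat-inactivated FBS, washed in PBS, seeded at 2.5×10⁶/mL (100 µL/well). Compounds in triplicate wells, 72 h at 25 °C; amphotericin B standard. MTT (5 mg/mL stock) 3 h, stopped with 50% isopropanol/10% SDS, OD570 minus 690. Percent inhibition vs control; mean ± SEM of three independent experiments.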
In general terms: Formazan colour is commonly taken as a measure of viable cells.

The test system of test [11] is Leishmania major. Put plainly: Antileishmanial activity against promastigote form of Leishmania major at 10 uM after 72 hrs by MTT assay. It is filed as functional. In a few lines:
as §3

For test [12], the system named is Leishmania major. Description: Antileishmanial activity against promastigote form of Leishmania major at 1 uM after 72 hrs by MTT assay. It is filed as functional. In outline: as §3
For test [13], the system named is Leishmania major. Put plainly: Antileishmanial activity against promastigote form of Leishmania major at 0.1 uM after 72 hrs by MTT assay. It is filed as functional. In a few lines: as §3
Test [14] has as its target Intestinal-type alkaline phosphatase (Bos taurus, UniProt P19111). The test is described as §1.

Intestinal-type alkaline phosphatase, sequence (P19111 whole entry): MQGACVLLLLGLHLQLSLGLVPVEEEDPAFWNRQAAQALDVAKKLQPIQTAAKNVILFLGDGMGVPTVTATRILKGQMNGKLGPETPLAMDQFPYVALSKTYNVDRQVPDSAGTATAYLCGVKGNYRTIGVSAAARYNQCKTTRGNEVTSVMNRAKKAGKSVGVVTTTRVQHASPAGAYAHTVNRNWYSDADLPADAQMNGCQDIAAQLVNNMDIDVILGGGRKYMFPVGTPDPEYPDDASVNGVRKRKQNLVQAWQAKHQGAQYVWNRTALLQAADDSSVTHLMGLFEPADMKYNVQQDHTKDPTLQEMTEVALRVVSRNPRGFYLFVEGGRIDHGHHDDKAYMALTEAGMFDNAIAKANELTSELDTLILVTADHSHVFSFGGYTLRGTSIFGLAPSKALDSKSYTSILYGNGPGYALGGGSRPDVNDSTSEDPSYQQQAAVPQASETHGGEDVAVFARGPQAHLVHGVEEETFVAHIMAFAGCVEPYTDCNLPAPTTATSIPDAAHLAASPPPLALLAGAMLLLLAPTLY

Regarding `Clc1cccc(C2=Nn3c(nnc3-c3ccncc3)SC2)c1`, the IC50 (as a rule, the point on the concentration scale where inhibition reaches its midpoint) on Acetylcholinesterase amounted to 22.7 µM; on Cholinesterase, 39.4 µM. In addition, in test [1], the inhibition – broadly, the change of the read-out against control, counted positive when it falls – stood at 48%. The inhibition of growth at 100 µM was 56.4% in [2] and 67.4% in the test with NCI-H157 [6]. Moreover, the inhibition of growth at 10 µM in test [3] is 53.3%; with NCI-H157 [7] it was 63.8%. Besides, the results for the inhibition of growth at 1 µM (in [4]; in the test on NCI-H157 [8]) were 50.3% and 60.8%, respectively. Further, the values for the inhibition of growth at 0.1 µM (in test [5]; with NCI-H157 [9]) were 46.2% and 57.4%, respectively. The compound further showed an inhibition at 100 µM in the test on Leishmania major [10] of 41.8%. In addition, in the test with Leishmania major [11], 10 µM produced 38.3% inhibition. Besides, the inhibition at 1 µM in the test with Leishmania major [12] was determined as 34.6%. Besides, the inhibition at 0.1 µM with Leishmania major [13] stood at 31.7%.

Take `Cc1ccccc1OCc1nn2c(-c3ccncc3)nnc2s1`: the results for the IC50 (against Acetylcholinesterase; against Cholinesterase; in [14]) were 41.5 µM, 51.3 µM and 3.08 µM, respectively. For the same compound, the inhibition of growth at 100 µM in test [2] was 62.1%; in the test with NCI-H157 [6], 59.2%. The inhibition of growth at 10 µM in test [3] is 56.5%; in the test with NCI-H157 [7], 56.8%. Also, the inhibition of growth at 1 µM stood at 54.9% in test [4] and 53.2% in the test on NCI-H157 [8]. In addition, the inhibition of growth at 0.1 µM was 51.2% in [5] and 50.5% in the test on NCI-H157 [9]. This compound also gave an inhibition at 100 µM in the test on Leishmania major [10] of 71.4%. The compound further yielded an inhibition at 10 µM with Leishmania major [11] of 68.9%. Also, in the test with Leishmania major [12], testing at 1 µM gave an inhibition of 65.5%. The inhibition at 0.1 µM in the test with Leishmania major [13] stood at 62.1%.

For `Fc1cc(Cl)ccc1-c1nn2c(-c3ccncc3)nnc2s1`, the IC50 on Acetylcholinesterase turned out to be 21.3 µM; on Cholinesterase it was 9.57 µM; in [14], 0.92 µM. Also, the inhibition of growth at 100 µM in test [2] came out at 55.6%; in the test on NCI-H157 [6] it was 85.5%. In addition, the inhibition of growth at 10 µM stood at 51.6% in [3] and 80.9% with NCI-H157 [7]. Further, the results for the inhibition of growth at 1 µM (in test [4]; in the test with NCI-H157 [8]) were 47.2% and 77.8%, respectively. Further, the inhibition of growth at 0.1 µM came out at 44.4% in test [5] and 73.7% in the test with NCI-H157 [9]. For the same compound, at 100 µM the inhibition in the test on Leishmania major [10] was 52.5%. In the test on Leishmania major [11], the inhibition at 10 µM is 49.5%. The compound further came in with an inhibition at 1 µM in the test on Leishmania major [12] of 46.2%. In the test with Leishmania major [13], this compound came in with an inhibition at 0.1 µM of 42.5%.

As for `O=[N+]([O-])c1cccc(C2=Nn3c(nnc3-c3ccncc3)SC2)c1`, the IC50 was determined as 28 µM against Acetylcholinesterase, 16.6 µM on Cholinesterase and 3.59 µM in test [14]. The inhibition of growth at 100 µM in [2] turned out to be 67.1%; with NCI-H157 [6] it was 69.4%. Besides, the inhibition of growth at 10 µM in [3] stood at 62.5%; in the test on NCI-H157 [7] it was 65.5%. In addition, the inhibition of growth at 1 µM in test [4] came out at 55.1%; with NCI-H157 [8], 62.1%. The values for the inhibition of growth at 0.1 µM (in test [5]; in the test on NCI-H157 [9]) were 48.2% and 57.9%, respectively. In the test on Leishmania major [10], the inhibition at 100 µM was found to be 63.1%. The inhibition at 10 µM in the test on Leishmania major [11] was 59.6%. The compound further registered an inhibition at 1 µM in the test with Leishmania major [12] of 57.5%. Also, testing at 0.1 µM with Leishmania major [13] gave an inhibition of 54.6%.

`COc1ccc(OCc2nn3c(-c4ccncc4)nnc3s2)cc1`: the half-inhibitory concentration (IC50) at Acetylcholinesterase turned out to be 0.77 µM; on Cholinesterase it was 37.9 µM; in test [14], 3.72 µM. The inhibition of growth at 100 µM in [2] is 74%; in the test on NCI-H157 [6] it was 68.9%. The inhibition of growth at 10 µM in test [3] is 71.9%; in the test with NCI-H157 [7], 65.6%. Also, the values for the inhibition of growth at 1 µM (in test [4]; in the test on NCI-H157 [8]) were 68.8% and 61.7%, respectively. In addition, the values for the inhibition of growth at 0.1 µM (in [5]; in the test on NCI-H157 [9]) were 63.3% and 57.2%, respectively. Besides, testing at 100 µM in the test with Leishmania major [10] gave an inhibition of 60.5%. The compound also showed an inhibition at 10 µM in the test with Leishmania major [11] of 57.2%. The compound also registered an inhibition at 1 µM with Leishmania major [12] of 52.2%. Moreover, in the test on Leishmania major [13], at 0.1 µM the inhibition was 49.6%.
